Active and inactive are the calls of the source. No cut-off for these calls is given here.
How the values were obtained:
[1] = Chemical stability of the compound in aqueous phosphate buffered saline assessed as half life at pH 7.4 in presence of 4 mM glutathione; format: physicochemical; conditions: gsh
[2] = system: NCI-H2122; assay: Antiproliferative activity against human NCI-H2122 cells after 72 hrs by MTT assay; format: functional, cell-based; conditions: NCI-H2122, 72 h
In short: (§1)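 Compounds (10 mM DMSO stocks, final DMSO ≤0.1%) added at increasing concentrations in PBS, incubated 72 h at 37 °C. MTT read-out, six repeats per concentration, at least two independent experiments.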

[3] = system: NCI-H1703; assay: Antitumor activity against human NCI-H1703 cells xenografted in athymic NCr nu/nu Charles river mouse assessed as reduction of tumor growth at 8 umol/kg, iv administered 3 times a week for 3 weeks relative to vehicle treated control; format: functional, organism-based
In short: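 H1703 xenografts (5×10^6 cells s.c., flank) in 7-week-old female athymic NCr-nu/nu mice, treated from tumor size ≥2×2×2 mm. Dosing i.v. (tail vein) three times weekly for 3 weeks in 2.25% P-123/PBS. Mice killed 2 h after the last dose; tumors excised and weighed. 13–15 mice/group; Mann-Whitney test against vehicle.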

[4] = system: NCI-H1703; assay: Antiproliferative activity against human NCI-H1703 cells after 72 hrs by MTT assay; format: functional, cell-based; conditions: NCI-H1703, 72 h; in short: as §1
[5] = system: NCI-H1703; assay: Induction of apoptosis in human NCI-H1703 cells assessed as PARP cleavage after 1 to 6 hrs by Western blot analysis; format: functional, cell-based
[6] = system: NCI-H1703; assay: Induction of apoptosis in human NCI-H1703 cells assessed as caspase 7 activation after 1 to 6 hrs by Western blot analysis; format: functional, cell-based
[7] = system: Mus musculus; assay: Induction of JNK phosphorylation in human NCI-H1703 cells xenografted NCr nu/nu Charles river mouse tumor at 8 umol/kg, iv administered 3 times a week for 3 weeks by immunohistochemical analysis; format: functional, organism-based
In short: (§2)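 H1703 xenografts in female athymic NCr-nu/nu mice, dosed i.v. three times weekly for 3 weeks in 2.25% P-123/PBS. Tumors taken 2 h after the last dose were immunostained for phospho-SAPK/JNK and ATF3. Intensity graded negative, very weak, weak, moderate or strong.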

[8] = system: NCI-H1703; assay: Antitumor activity against human NCI-H1703 cells xenografted in NCr nu/nu Charles river mouse assessed as tissue death in tumor at 8 umol/kg, iv administered 3 times a week for 3 weeks by H and E staining method relative to control; format: functional, organism-based
In short: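 Female athymic NCr-nu/nu mice, 7 weeks old, received 5×10^6 H1703 cells s.c. in the flank. Once tumors reached ≥2×2×2 mm, dosing was i.v. by tail vein three times weekly for 3 weeks in 2.25% P-123/PBS vehicle. Tumors excised 2 h after the last dose, H&E stained, and scored for areas of cell death against vehicle controls.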

[9] = system: Mus musculus; assay: Induction of JNK phosphorylation in human NCI-H1703 cells xenografted NCr nu/nu Charles river mouse tumor assessed as increase in ATF3 protein level at 8 umol/kg, iv administered 3 times a week for 3 weeks by immunohistochemical analysis; format: functional, organism-based; in short: as §2
[10] = Antiproliferative activity against human NCI-H1944 cells after 72 hrs by MTT assay; format: functional, cell-based; conditions: NCI-H1944, 72 h; in short: as §1
[11] = Antiproliferative activity against human NCI-H1373 cells after 72 hrs by MTT assay; format: functional, cell-based; conditions: NCI-H1373, 72 h; in short: as §1
[12] = system: NCI-H441; assay: Antiproliferative activity against human NCI-H441 cells after 72 hrs by MTT assay; format: functional, cell-based; conditions: NCI-H441, 72 h; in short: as §1
[13] = system: Mus musculus; assay: Toxicity in human NCI-H1703 cells xenografted athymic NCr nu/nu Charles river mouse assessed as change in body weight at 8 umol/kg, iv administered 3 times a week for 3 weeks (reference value: 22.2 +/- 0.4g); format: organism-based; conditions: in vivo, 504 h
In short: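 Xenografted female athymic NCr-nu/nu mice (H1703, 5×10^6 cells s.c.) dosed i.v. three times weekly for 3 weeks in 2.25% P-123/PBS vehicle. Body weights recorded before each injection and compared with vehicle-treated controls at start and end.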

[14] = Activation of JNK phosphorylation in human NCI-H1703 cells assessed as increase in ATF3 protein level at 1 uM by Western blot analysis; format: cell-based
[15] = Activation of JNK phosphorylation at Thr183 and Tyr185 in human NCI-H1703 cells at 1 uM within 30 mins by Western blot analysis; format: cell-based
[16] = Activation of JNK phosphorylation in human NCI-H1703 cells assessed as increase in ATF3 protein level at 1 uM within 2 hrs by Western blot analysis; format: cell-based
[17] = system: NCI-H1703; assay: Induction of apoptosis in human NCI-H1703 cells assessed as caspase 3 activation after 1 to 6 hrs by Western blot analysis; format: functional, cell-based

SMILES	t1/2 [1]	IC50 [2]	growth inhibition (GI) [3]	IC50 [4]	Activity [5]	Activity [6]	Activity [7]	Activity [8]	Activity [9]	IC50 [10]	IC50 [11]	IC50 [12]	Activity [13]	Activity [14]	Activity [15]	Activity [16]	Activity [17]
CCOC(=O)N1CCN(/[N+]([O-])=N/Oc2cc(C)c([N+](=O)[O-])cc2[N+](=O)[O-])CC1	1.19 h	7 µM	inactive	0.97 µM	inactive	inactive	inactive	inactive	inactive	> 10 µM	1.86 µM	1.61 µM	24.5 g	inactive	inactive	inactive	inactive
CCOC(=O)N1CCCN(/[N+]([O-])=N/Oc2cc(OC)c([N+](=O)[O-])cc2[N+](=O)[O-])CC1	0.993 h	10 µM	–	1.82 µM	–	–	–	–	–	> 10 µM	3.08 µM	3.15 µM	–	–	inactive	–	–

Source: ChEMBL document CHEMBL1914422, “Activation of the c-Jun N-terminal kinase/activating transcription factor 3 (ATF3) pathway characterizes effective arylated diazeniumdiolate-based nitric oxide-releasing anticancer prodrugs” (J Med Chem, 2011)
